Measured values: ChEMBL document CHEMBL1125826, “Synthesis and biological activity of 5-amino- and 5-hydroxyquinolones, and the overwhelming influence of the remote N1-substituent in determining the structure-activity relationship” (1991)
In brackets after ≈: the same amount, converted by molar mass.

Columns and labels:
Assay type in all cases: functional
Staphylococcus aureus [1] = experiment: Antibacterial activity was determined against gram positive organism, Staphylococcus aureus UC76
Procedure, shortened: (§1)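 MIC (µg/mL) by standard microtitration against a panel of 10 Gram-positive and Gram-negative organisms; values averaged from multiple experiments.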

Bacteria [2] = experiment: Antibacterial activity was determined against gram negative organism, Providencia rettgeri. M1771; conditions: Bacteria; read-out: MIC; procedure, shortened: as §1
[3] = biological target: DNA gyrase (Escherichia coli) (UniProt P0AES6+P0AES4); experiment: Minimum inhibitory concentration against Escherichia coli DNA-gyrase in supercoiling assay
Staphylococcus aureus [4] = experiment: Antibacterial activity was determined against gram positive organism, Staphylococcus aureus H228; conditions: Staphylococcus aureus; read-out: MIC; procedure, shortened: as §1
Enterococcus faecalis = experiment: Antibacterial activity was determined against gram positive organism, Streptococcus faecalis MGH-2; conditions: Enterococcus faecalis; read-out: MIC; procedure, shortened: as §1
Bacteria [5] = experiment: MIC ratio measured as the mean MICs of gram-positive bacteria
Procedure, shortened: (§2)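 Geometric mean of the microtitration MICs (µg/mL) over the Gram-negative organisms, and separately over the Gram-positive organisms, of the 10-strain panel; individual MICs averaged from multiple experiments.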

Streptococcus pyogenes = experiment: Antibacterial activity was determined against gram positive organism, Streptococcus pyogenes C203; conditions: Streptococcus pyogenes; read-out: MIC; procedure, shortened: as §1
Klebsiella pneumoniae = experiment: Antibacterial activity was determined against gram negative organism, Klebsiella pneumoniae MGH-2; conditions: Klebsiella pneumoniae; read-out: MIC; procedure, shortened: as §1
Escherichia coli = experiment: Antibacterial activity was determined against gram negative organism, Escherichia coli vogel; conditions: Escherichia coli; read-out: MIC; procedure, shortened: as §1
Bacteria [6] = experiment: MIC ratio measured as the mean MICs of gram-negative bacteria; procedure, shortened: as §2
Streptococcus pneumoniae = experiment: Antibacterial activity was determined against gram positive organism, Streptococcus pneumoniae SV-1; conditions: Streptococcus pneumoniae; read-out: MIC; procedure, shortened: as §1
Pseudomonas aeruginosa = experiment: Antibacterial activity was determined against gram negative organism, Pseudomonas aeruginosa UI-18; conditions: Pseudomonas aeruginosa; read-out: MIC; procedure, shortened: as §1
Enterobacter cloacae = experiment: Antibacterial activity was determined against gram negative organism, Enterobacter cloacae MA2646; conditions: Enterobacter cloacae; read-out: MIC
[7] = Staphylococcus aureus, read-out: MIC

SMILES | MIC (Staphylococcus aureus [1]) | MIC (Bacteria [2]) | MIC [3] | MIC (Staphylococcus aureus [4]) | MIC (Enterococcus faecalis) | Geometric mean MIC over Gram-positive bacteria (µg/mL) (Bacteria [5]) | MIC (Streptococcus pyogenes) | MIC (Klebsiella pneumoniae) | MIC (Escherichia coli) | Geometric mean MIC over Gram-negative bacteria (µg/mL) (Bacteria [6]) | MIC (Streptococcus pneumoniae) | MIC (Pseudomonas aeruginosa) | MIC (Enterobacter cloacae) | MIC (Staphylococcus aureus [1]; [7]) | Ratio (Bacteria [5])
CCn1cc(C(=O)O)c(=O)c2cc(F)c(N3CCNC(C)C3)cc21 (configuration not stated) | 0.2 µg/mL (≈ 0.6 µM) | 0.2 µg/mL (≈ 0.6 µM) | 2.5 µg/mL (≈ 7.5 µM) | 1.6 µg/mL (≈ 4.8 µM) | 1.6 µg/mL (≈ 4.8 µM) | 1.05 | 1.6 µg/mL (≈ 4.8 µM) | 0.2 µg/mL (≈ 0.6 µM) | 0.1 µg/mL (≈ 0.3 µM) | 0.23 | 1.6 µg/mL (≈ 4.8 µM) | 1.6 µg/mL (≈ 4.8 µM) | 0.1 µg/mL (≈ 0.3 µM) |  | 
CCn1cc(C(=O)O)c(=O)c2c(N)c(F)c(N3CC(C)NC(C)C3)c(Cl)c21 (configuration not stated) |  | 6.3 µg/mL (≈ 15.9 µM) | 7.5 µg/mL (≈ 18.9 µM) | 3.1 µg/mL (≈ 7.81 µM) | 12.5 µg/mL (≈ 31.5 µM) | 8.27 | 25 µg/mL (≈ 63 µM) | 6.3 µg/mL (≈ 15.9 µM) | 1.6 µg/mL (≈ 4.03 µM) | 4.18 | 25 µg/mL (≈ 63 µM) | 12.5 µg/mL (≈ 31.5 µM) | 1.6 µg/mL (≈ 4.03 µM) | 1.6 µg/mL (≈ 4.03 µM) | 
NC1CCN(c2c(F)cc3c(=O)c(C(=O)O)cn(C4CC4)c3c2Cl)C1 (stereo in doubt; 1h-4) |  |  | 0.5 µg/mL (≈ 1.37 µM) |  |  |  |  |  |  | 0.029 |  |  |  |  | 
CCNCC1CCN(c2c(F)cc3c(=O)c(C(=O)O)cn(CC)c3c2F)C1 (configuration not stated) [MERAFLOXACIN] | 0.05 µg/mL (≈ 0.132 µM) | 0.4 µg/mL (≈ 1.05 µM) | 2.5 µg/mL (≈ 6.59 µM) | 0.1 µg/mL (≈ 0.264 µM) | 0.1 µg/mL (≈ 0.264 µM) |  | 0.1 µg/mL (≈ 0.264 µM) | 0.2 µg/mL (≈ 0.527 µM) | 0.1 µg/mL (≈ 0.264 µM) | 0.26 | 0.1 µg/mL (≈ 0.264 µM) | 1.6 µg/mL (≈ 4.22 µM) | 0.1 µg/mL (≈ 0.264 µM) |  | 0.087
CC1CN(c2cc3c(cc2F)c(=O)c(C(=O)O)cn3-c2ccc(F)cc2F)CCN1 (configuration not stated) [TEMAFLOXACIN] | 0.025 µg/mL (≈ 0.0599 µM) | 0.2 µg/mL (≈ 0.479 µM) | 0.75 µg/mL (≈ 1.8 µM) | 0.1 µg/mL (≈ 0.24 µM) | 0.2 µg/mL (≈ 0.479 µM) | 0.087 | 0.1 µg/mL (≈ 0.24 µM) | 0.1 µg/mL (≈ 0.24 µM) | 0.05 µg/mL (≈ 0.12 µM) | 0.15 | 0.1 µg/mL (≈ 0.24 µM) | 1.6 µg/mL (≈ 3.83 µM) | 0.05 µg/mL (≈ 0.12 µM) |  | 
CCn1cc(C(=O)O)c(=O)c2c(O)c(F)c(N3CCNCC3)c(F)c21 |  | 1.6 µg/mL (≈ 4.53 µM) | 5 µg/mL (≈ 14.2 µM) | 12.5 µg/mL (≈ 35.4 µM) | 25 µg/mL (≈ 70.8 µM) | 12.56 | 25 µg/mL (≈ 70.8 µM) | 0.8 µg/mL (≈ 2.26 µM) | 0.4 µg/mL (≈ 1.13 µM) | 0.8 | 25 µg/mL (≈ 70.8 µM) | 1.6 µg/mL (≈ 4.53 µM) | 0.4 µg/mL (≈ 1.13 µM) | 1.6 µg/mL (≈ 4.53 µM) | 
CCn1cc(C(=O)O)c(=O)c2c(O)c(F)c(N3CCC(N)C3)c(F)c21 (configuration not stated) |  | 0.4 µg/mL (≈ 1.13 µM) | 2.5 µg/mL (≈ 7.08 µM) | 1.6 µg/mL (≈ 4.53 µM) | 3.1 µg/mL (≈ 8.77 µM) | 1.2 | 1.6 µg/mL (≈ 4.53 µM) | 0.4 µg/mL (≈ 1.13 µM) | 0.2 µg/mL (≈ 0.566 µM) | 0.35 | 1.6 µg/mL (≈ 4.53 µM) | 0.8 µg/mL (≈ 2.26 µM) | 0.2 µg/mL (≈ 0.566 µM) | 0.2 µg/mL (≈ 0.566 µM) | 
CCNCC1CCN(c2cc3c(c(N)c2F)c(=O)c(C(=O)O)cn3CC)C1 (configuration not stated) |  | 12.5 µg/mL (≈ 33.2 µM) | 7.5 µg/mL (≈ 19.9 µM) | 0.8 µg/mL (≈ 2.13 µM) | 0.8 µg/mL (≈ 2.13 µM) | 0.46 | 0.8 µg/mL (≈ 2.13 µM) | 3.1 µg/mL (≈ 8.24 µM) | 0.8 µg/mL (≈ 2.13 µM) | 4.15 | 0.4 µg/mL (≈ 1.06 µM) | 25 µg/mL (≈ 66.4 µM) | 1.6 µg/mL (≈ 4.25 µM) | 0.1 µg/mL (≈ 0.266 µM) | 
CCn1cc(C(=O)O)c(=O)c2cc(F)c(N3CCC(N)C3)c(Cl)c21 (configuration not stated) | 0.1 µg/mL (≈ 0.283 µM) | 0.2 µg/mL (≈ 0.565 µM) | 2.5 µg/mL (≈ 7.07 µM) | 0.4 µg/mL (≈ 1.13 µM) | 0.4 µg/mL (≈ 1.13 µM) | 0.3 | 0.4 µg/mL (≈ 1.13 µM) | 0.1 µg/mL (≈ 0.283 µM) | 0.05 µg/mL (≈ 0.141 µM) | 0.13 | 0.4 µg/mL (≈ 1.13 µM) | 0.8 µg/mL (≈ 2.26 µM) | 0.05 µg/mL (≈ 0.141 µM) |  | 
CCn1cc(C(=O)O)c(=O)c2cc(F)c(N3CCNC(C)C3)c(F)c21 (configuration not stated) [LOMEFLOXACIN] | 0.4 µg/mL (≈ 1.14 µM) | 0.4 µg/mL (≈ 1.14 µM) | 2.5 µg/mL (≈ 7.12 µM) | 1.6 µg/mL (≈ 4.55 µM) | 3.1 µg/mL (≈ 8.82 µM) | 1.58 | 3.1 µg/mL (≈ 8.82 µM) | 0.2 µg/mL (≈ 0.569 µM) | 0.1 µg/mL (≈ 0.285 µM) | 0.26 | 1.6 µg/mL (≈ 4.55 µM) | 1.6 µg/mL (≈ 4.55 µM) | 0.1 µg/mL (≈ 0.285 µM) |  | 
CCNCC1CCN(c2c(F)c(N)c3c(=O)c(C(=O)O)cn(CC)c3c2F)C1 (configuration not stated) |  | 1.6 µg/mL (≈ 4.06 µM) | 3.8 µg/mL (≈ 9.63 µM) | 0.2 µg/mL (≈ 0.507 µM) | 0.2 µg/mL (≈ 0.507 µM) | 0.17 | 0.2 µg/mL (≈ 0.507 µM) | 1.6 µg/mL (≈ 4.06 µM) | 0.2 µg/mL (≈ 0.507 µM) | 1.05 | 0.2 µg/mL (≈ 0.507 µM) | 6.3 µg/mL (≈ 16 µM) | 0.4 µg/mL (≈ 1.01 µM) | 0.1 µg/mL (≈ 0.254 µM) | 
